Active and inactive are the calls of the source. The rule behind the calls is not given here.
Tests used:
Rattus norvegicus [1] = assay: Locomotory activity was determined in non pretreated rats at a dose of 52 umol/kg by subcutaneous administration; I denotes inactive; assay type: functional
Summary of the method: (§1)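 Untreated rats received test drug sc 5 min before a 30-min session in photocell motility meters, with accumulated counts recorded. Activity is expressed as percent of saline controls, mean ± SEM, n = 3-5. Gross behaviour was observed through a semitransparent mirror. Differences from saline controls were assessed by Student's t test.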

Rattus norvegicus [2] = assay: In vivo DOPA accumulation in reserpine pretreated rat striatum system by subcutaneous administration; assay type: functional
Summary of the method: (§2)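 Rats received reserpine (5 mg/kg sc) 18 h, test drug sc 60 min and NSD 1015 (100 mg/kg ip) 30 min before death, with saline controls. Limbic or striatal DOPA was measured. Dose for half-maximal decrease was estimated from 4-7-dose curves (n = 3-5), minimal level as % of control.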

Rattus norvegicus [3] = assay: In vivo DOPA accumulation in reserpine pretreated rat limbic system by subcutaneous administration; I denotes inactive; assay type: functional, organism-based; summary of the method: as §2
Rattus norvegicus [4] = assay: In vivo DOPA accumulation in non pretreated rat striatum system by subcutaneous administration; I denotes inactive; assay type: functional, organism-based
Summary of the method: (§3)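 Rats without pretreatment received test drug sc 65 min and NSD 1015 (100 mg/kg ip) 30 min before death, with saline controls. DOPA was measured in limbic or striatal tissue. Dose for half-maximal change was estimated from 4-5-dose curves (n = 3-5), maximal level as % of control.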

Rattus norvegicus [5] = assay: In vivo DOPA accumulation in non pretreated rat limbic system by subcutaneous administration; I denotes inactive; assay type: functional, organism-based; summary of the method: as §3
Rattus norvegicus [6] = assay: In vivo DOPA accumulation in non pre-treated rat striatal system following s.c. administration.; assay type: functional; settings: sc; summary of the method: as §3
Rattus norvegicus [7] = assay: In vivo DOPA accumulation in non pre-treated rat limbic system following s.c. administration.; assay type: functional; settings: sc; summary of the method: as §3
Rattus norvegicus [8] = assay: Induced locomotor stimulation in non pre-treated rats by 13 umol/kg s.c. administration.; assay type: functional
Rattus norvegicus [9] = assay: ((+)-UH-232) induced locomotor stimulation was determined in non pretreated rats at a dose of 52 umol/kg by subcutaneous administration; assay type: functional
Rattus norvegicus [10] = assay: Locomotory activity was determined in non pretreated rats at a dose of 3.2 umol/kg by subcutaneous administration; assay type: functional; summary of the method: as §1
Rattus norvegicus [11] = assay: Induced locomotor stimulation in non pre-treated rats by 52 umol/kg s.c. administration.; assay type: functional
[12] = target: T1, Dopamine receptor (Rattus norvegicus) (UniProt P25115+P19020+P30729+P18901+P61169); assay: In vivo displacement of DiPr-5,6-ADTN from Dopamine receptors in rat striatum; assay type: organism-based
[13] = target: T1, Dopamine receptor (Rattus norvegicus); assay: Ability to displace the Dopamine receptor agonist DiPr-5,6-ADTN from rat striatal binding sites in vivo at a dose of 52 umol/kg by subcutaneous administration; assay type: organism-based
Rattus norvegicus [14] = assay: Change in rectal temperature induced by DiPr-5,6-ADTN at a dose of 13 umol/kg of compound by subcutaneous administration; assay type: functional
Summary of the method: (§4)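 Rats received DiPr-5,6-ADTN (0.25 μmol/kg sc) 100 min and test compound sc 40 min before death. Rectal temperature change (°C) was recorded between 60 and 100 min after DiPr-5,6-ADTN. Values are mean ± SEM, n = 4, with Student's t test vs DiPr-5,6-ADTN alone.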

Rattus norvegicus [15] = assay: Change in rectal temperature induced by DiPr-5,6-ADTN at a dose of 52 umol/kg of compound by subcutaneous administration; assay type: functional; summary of the method: as §4
Rattus norvegicus [16] = assay: Locomotory activity was determined in non pretreated rats at a dose of 52 umol/kg by subcutaneous administration; assay type: functional; summary of the method: as §1
[17] = target: T1, Dopamine receptor (Rattus norvegicus); assay: Ability to displace the Dopamine receptor agonist DiPr-5,6-ADTN from rat striatal binding sites in vivo at a dose of 13 uM/kg by subcutaneous administration; assay type: organism-based
Rattus norvegicus [18] = assay: Locomotory activity was determined in reserpine pretreated rats at a dose of 52 umol/kg by subcutaneous administration. Value is the accumulation counts/30 min; assay type: functional
Summary of the method: (§5)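 Rats were given reserpine 5 mg/kg sc 18 h beforehand, then test drug sc immediately before the activity session. Motor activity was recorded by photocells in motility meters as accumulated counts over 30 min, mean ± SEM, n = 3-4. Gross behaviour was watched for signs of stimulation. Reserpine-only controls were included.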

Rattus norvegicus [19] = assay: In vivo DOPA accumulation in reserpine pretreated rat striatum system by subcutaneous administration; denotes inactive; assay type: functional, organism-based; summary of the method: as §2
Rattus norvegicus [20] = assay: In vivo DOPA accumulation in non pretreated rat striatum system by subcutaneous administration; denotes inactive; assay type: functional, organism-based; summary of the method: as §3
Rattus norvegicus [21] = assay: In vivo DOPA accumulation in reserpine pretreated rat limbic system by subcutaneous administration; assay type: functional; settings: sc; summary of the method: as §2
Rattus norvegicus [22] = assay: In vivo % increase in DOPA accumulation in non pretreated rat limbic system after 52 umol/kg (sc); I denotes inactive; assay type: functional, organism-based
Rattus norvegicus [23] = assay: In vivo % increase in DOPA accumulation in non pretreated rat striatum system after 52 umol/kg (sc); I denotes inactive; assay type: functional, organism-based
[24] = target: T1, Dopamine receptor (Rattus norvegicus); assay: Ability to displace the Dopamine receptor agonist DiPr-5,6-ADTN from rat striatal binding sites in vivo at a dose of 40 uM/kg by subcutaneous administration; assay type: organism-based
Rattus norvegicus [25] = assay: In vivo DOPA accumulation in reserpine pretreated rat striatum system by subcutaneous administration; I denotes inactive; assay type: functional, organism-based; summary of the method: as §2
Rattus norvegicus [26] = assay: Change in rectal temperature induced by DiPr-5,6-ADTN at a dose of 10 umol/kg of compound by subcutaneous administration; assay type: functional; summary of the method: as §4
[27] = target: T1, Dopamine receptor (Rattus norvegicus); assay: Ability to displace the Dopamine receptor agonist DiPr-5,6-ADTN from rat striatal binding sites in vivo at a dose of 10 uM/kg by subcutaneous administration; assay type: organism-based
Rattus norvegicus [28] = assay: Change in rectal temperature induced by DiPr-5,6-ADTN at a dose of 40 umol/kg of compound by subcutaneous administration; assay type: functional; summary of the method: as §4
Rattus norvegicus [29] = assay: In vivo DOPA accumulation in non pretreated rat striatum system by subcutaneous administration; indicates 40-80% increase in limbic system after 52 umol/kg (sc); assay type: functional, organism-based; summary of the method: as §3
Rattus norvegicus [30] = assay: In vivo DOPA accumulation in non pretreated rat limbic system by subcutaneous administration; indicates 40-80% increase in limbic system after 52 umol/kg (sc); assay type: functional, organism-based; summary of the method: as §3
Rattus norvegicus [31] = assay: Induced locomotor stimulation was determined in non pretreated rats at a dose of 52 uM/kg by subcutaneous administration; assay type: functional; summary of the method: as §1
Rattus norvegicus [32] = assay: Locomotory activity was determined in reserpine pretreated rats at a dose of 204 umol/kg by subcutaneous administration. Value is the accumulation counts/30 min; assay type: functional; summary of the method: as §5
[33] = target: T1, Dopamine receptor (Rattus norvegicus); assay: Ability to displace the Dopamine receptor agonist DiPr-5,6-ADTN from rat striatal binding sites in vivo at a dose of 52 uM/kg by subcutaneous administration; assay type: organism-based
Rattus norvegicus [34] = assay: In vivo DOPA accumulation in non pretreated rat limbic system by subcutaneous administration;. indicates 40-50% increase in limbic system after 52 umol/kg (sc); assay type: functional, organism-based; summary of the method: as §3
Rattus norvegicus [35] = assay: In vivo DOPA accumulation in non pretreated rat striatum system by subcutaneous administration.; hr indicates 40-50% increase in limbic system after 52 umol/kg (sc); assay type: functional, organism-based; summary of the method: as §3

Row | Compound | ED50 (Rattus norvegicus [6]) [µmol/kg] | ED50 (Rattus norvegicus [7]) [µmol/kg] | Activity (Rattus norvegicus [8]) [%] | Activity (Rattus norvegicus [10]) [%] | Activity (Rattus norvegicus [11]) [%] | Binding [12] [%] | Body temp change (Rattus norvegicus [14]) [°C] | also measured
1 | CCCN(CCC)[C@@H]1CCc2c(OC)cccc2[C@H]1C |  |  |  |  |  |  |  | Activity (Rattus norvegicus [1]): 88%; ED50 (Rattus norvegicus [2]): inactive; ED50 (Rattus norvegicus [3]): inactive; ED50 (Rattus norvegicus [4]): inactive; ED50 (Rattus norvegicus [5]): inactive
2 | CN[C@@H]1CCc2c(OC)cccc2[C@@H]1C | 1.8 | 4.7 | 35 | 86 | 29 | 51 |  | Activity (Rattus norvegicus [9]): 9%; Binding [13]: 20%; Temperature (Rattus norvegicus [14]): -0.25 °C; Temperature (Rattus norvegicus [15]): 0.93 °C
3 | CCCCN[C@@H]1CCc2c(OC)cccc2[C@@H]1C | 20 | 18 | 82 | 113 |  | 76 |  | Activity (Rattus norvegicus [16]): 135%; Temperature (Rattus norvegicus [14]): -0.25 °C
4 | CCCCN(CCCC)[C@@H]1CCc2c(OC)cccc2[C@@H]1C |  |  | 96 |  | 96 |  | -0.27 | ED50 (Rattus norvegicus [4]): inactive; Binding [17]: 115%; ED50 (Rattus norvegicus [5]): inactive
5 | CCCN[C@@H]1CCc2c(O)cccc2[C@@H]1C | 16 | 9 | 107 | 114 | 125 | 66 | 0.1 | 
6 | CCCN[C@H]1CCc2c(OC)cccc2[C@H]1C |  |  |  | 113 |  |  |  | Activity (Rattus norvegicus [16]): 119%; ED50 (Rattus norvegicus [3]): inactive; ED50 (Rattus norvegicus [4]): inactive; Activity (Rattus norvegicus [18]): 12 counts/30 min; ED50 (Rattus norvegicus [5]): inactive; ED50 (Rattus norvegicus [19]): inactive
7 | C[C@H]1c2cccc(O)c2CC[C@H]1N |  |  | 86 | 94 |  | 98 |  | Activity (Rattus norvegicus [16]): 97%; ED50 (Rattus norvegicus [20]): inactive; ED50 (Rattus norvegicus [5]): inactive; Temperature (Rattus norvegicus [14]): -0.7 °C
8 | CCN(CC)[C@H]1CCc2c(O)cccc2[C@H]1C |  |  | 100 |  | 40 |  | 0.22 | ED50 (Rattus norvegicus [21]): 1.4 µmol/kg; ED50 (Rattus norvegicus [2]; sc): 1.6 µmol/kg; ED50 (Rattus norvegicus [22]): inactive; Activity (Rattus norvegicus [18]): 5 counts/30 min; Binding [17]: 70%; ED50 (Rattus norvegicus [23]): inactive
9 | CCCN(CCC)[C@@H]1CCc2c(O)cccc2[C@@H]1C | 9.4 | 110 |  | 110 | 102 |  |  | Binding [24]: 21%; ED50 (Rattus norvegicus [25]): inactive; ED50 (Rattus norvegicus [3]): inactive; Body temp change (Rattus norvegicus [26]): 1.7 °C; Binding [27]: 61%; Activity (Rattus norvegicus [18]): 6 counts/30 min; Body temp change (Rattus norvegicus [28]): 1.7 °C
10 | CCCCN(CCCC)[C@@H]1CCc2c(O)cccc2[C@@H]1C |  |  | 89 |  | 82 |  | -0.43 | ED50 (Rattus norvegicus [29]): Weak activity; ED50 (Rattus norvegicus [30]): Weak activity; Binding [17]: 96%
11 | CCN[C@@H]1CCc2c(OC)cccc2[C@@H]1C | 4.8 | 5.3 | 69 | 108 |  | 36 |  | Activity (Rattus norvegicus [16]): 60%; Temperature (Rattus norvegicus [14]): 1.33 °C
12 | CCCCN(CCCC)[C@H]1CCc2c(O)cccc2[C@H]1C |  |  | 87 |  |  |  | -0.7 | ED50 (Rattus norvegicus [25]): inactive; ED50 (Rattus norvegicus [3]): inactive; Activity (Rattus norvegicus [18]): 6 counts/30 min; Binding [17]: 124%
13 | CN[C@@H]1CCc2c(O)cccc2[C@@H]1C | 7.5 | 5.5 | 73 | 143 |  | 54 |  | Activity (Rattus norvegicus [16]): 47%; Temperature (Rattus norvegicus [14]): 0.15 °C
14 | C[C@@H]1c2cccc(O)c2CC[C@@H]1N(C)C | 8.5 | 8.5 | 34 |  | 15 |  | 0.88 | ED50 (Rattus norvegicus [21]): 28 µmol/kg; ED50 (Rattus norvegicus [2]; sc): 25 µmol/kg; Activity (Rattus norvegicus [31]): 4%; Activity (Rattus norvegicus [32]): 7 counts/30 min; Binding [33]: 22%; Binding [17]: 63%; Body temp change (Rattus norvegicus [15]): 1.82 °C
15 | CCCN(CCC)[C@H]1CCc2c(OC)cccc2[C@@H]1C |  |  |  |  | 82 |  |  | ED50 (Rattus norvegicus [25]): inactive; ED50 (Rattus norvegicus [3]): inactive; ED50 (Rattus norvegicus [4]): inactive; ED50 (Rattus norvegicus [5]): inactive
16 | COc1cccc2c1CC[C@@H](N)[C@H]2C | 4.2 | 4.4 | 88 | 136 |  | 83 |  | Activity (Rattus norvegicus [16]): 62%; Temperature (Rattus norvegicus [14]): -1.33 °C
17 | CCN[C@@H]1CCc2c(O)cccc2[C@@H]1C | 6 | 15 | 95 | 83 | 62 | 64 | -0.5 | 
18 | CCCCN[C@@H]1CCc2c(O)cccc2[C@@H]1C |  |  | 80 | 89 | 76 |  | -0.93 | ED50 (Rattus norvegicus [34]): Weak activity; ED50 (Rattus norvegicus [35]): Weak activity; Binding [17]: 46%
19 | CCN(CC)[C@@H]1CCc2c(O)cccc2[C@@H]1C | 6.5 | 13 | 63 | 113 | 19 | 49 | 0.2 | 
20 | CCCN(CCC)[C@@H]1CCc2c(O)cccc2[C@H]1C |  |  |  |  | 97 |  |  | ED50 (Rattus norvegicus [25]): inactive; ED50 (Rattus norvegicus [3]): inactive; ED50 (Rattus norvegicus [4]): inactive; ED50 (Rattus norvegicus [5]): inactive
21 | C[C@H]1c2cccc(O)c2CC[C@H]1N(C)C | 3.4 | 5.5 | 11 | 76 | 1 | 39 | 1.48 | 
